Reference: ChEMBL document CHEMBL4312005, “Optimization of pyrrolizine-based Schiff bases with 4-thiazolidinone motif: Design, synthesis and investigation of cytotoxicity and anti-inflammatory potency” (Eur J Med Chem, 2020)

Columns and labels:
[1] = biological target: AMP-activated protein kinase (AMPK) alpha-1/beta-1/gamma-1 (Homo sapiens) (UniProt P54619+Q9Y478+Q13131); assay: Inhibition of recombinant human C-terminal His-tagged full length AMPK alpha1/beta1/gamma1 expressed in baculovirus infected Sf9 insect cells assessed as enzyme activity incubated for 15 mins by [gamma-33]ATP based scintillation counting method relative to control; parameters: scale not given: the % may be the effect or the level left
AMP-activated protein kinase (AMPK) alpha-1/beta-1/gamma-1 (Homo sapiens), sequence (P54619 whole entry): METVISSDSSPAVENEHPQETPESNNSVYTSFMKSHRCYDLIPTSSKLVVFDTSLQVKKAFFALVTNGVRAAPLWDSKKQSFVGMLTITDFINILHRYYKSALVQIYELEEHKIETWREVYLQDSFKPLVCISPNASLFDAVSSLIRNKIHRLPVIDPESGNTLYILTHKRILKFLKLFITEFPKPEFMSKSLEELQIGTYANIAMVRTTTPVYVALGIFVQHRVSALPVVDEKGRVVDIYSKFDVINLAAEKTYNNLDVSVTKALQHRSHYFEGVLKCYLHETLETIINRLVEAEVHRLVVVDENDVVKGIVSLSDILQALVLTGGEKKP
AMP-activated protein kinase (AMPK) alpha-1/beta-1/gamma-1 (Homo sapiens), sequence (Q13131 whole entry partner): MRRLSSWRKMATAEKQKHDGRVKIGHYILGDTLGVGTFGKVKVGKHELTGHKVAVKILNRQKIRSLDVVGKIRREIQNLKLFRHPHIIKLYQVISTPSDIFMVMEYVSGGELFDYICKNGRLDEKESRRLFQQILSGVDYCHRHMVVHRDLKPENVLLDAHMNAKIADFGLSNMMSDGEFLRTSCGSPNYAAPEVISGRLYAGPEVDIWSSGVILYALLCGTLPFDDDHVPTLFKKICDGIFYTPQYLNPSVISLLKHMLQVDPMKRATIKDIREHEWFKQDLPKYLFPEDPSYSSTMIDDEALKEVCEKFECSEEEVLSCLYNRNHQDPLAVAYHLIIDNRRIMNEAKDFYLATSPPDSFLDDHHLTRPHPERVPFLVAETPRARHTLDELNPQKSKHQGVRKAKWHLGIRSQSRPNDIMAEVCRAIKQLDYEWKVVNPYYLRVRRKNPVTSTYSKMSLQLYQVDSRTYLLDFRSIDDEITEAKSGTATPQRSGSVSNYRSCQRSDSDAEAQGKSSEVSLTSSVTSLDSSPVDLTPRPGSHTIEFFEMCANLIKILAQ
AMP-activated protein kinase (AMPK) alpha-1/beta-1/gamma-1 (Homo sapiens), sequence (Q9Y478 2-270 partner limits assumed): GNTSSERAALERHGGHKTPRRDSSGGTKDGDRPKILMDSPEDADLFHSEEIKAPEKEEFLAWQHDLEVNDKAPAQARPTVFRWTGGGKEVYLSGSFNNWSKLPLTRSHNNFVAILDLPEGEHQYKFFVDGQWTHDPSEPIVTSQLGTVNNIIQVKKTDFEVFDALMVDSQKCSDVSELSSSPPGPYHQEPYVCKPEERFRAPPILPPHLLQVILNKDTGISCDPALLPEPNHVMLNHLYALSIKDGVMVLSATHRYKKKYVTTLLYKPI

[2] = biological target: T1, Rhodopsin kinase GRK1 (Homo sapiens) (UniProt Q15835); assay: Inhibition of GRK1 (unknown origin) assessed as enzyme activity incubated for 15 mins by [gamma-33]ATP based scintillation counting method relative to control; parameters: scale not given: the % may be the effect or the level left
T1 sequence (whole entry): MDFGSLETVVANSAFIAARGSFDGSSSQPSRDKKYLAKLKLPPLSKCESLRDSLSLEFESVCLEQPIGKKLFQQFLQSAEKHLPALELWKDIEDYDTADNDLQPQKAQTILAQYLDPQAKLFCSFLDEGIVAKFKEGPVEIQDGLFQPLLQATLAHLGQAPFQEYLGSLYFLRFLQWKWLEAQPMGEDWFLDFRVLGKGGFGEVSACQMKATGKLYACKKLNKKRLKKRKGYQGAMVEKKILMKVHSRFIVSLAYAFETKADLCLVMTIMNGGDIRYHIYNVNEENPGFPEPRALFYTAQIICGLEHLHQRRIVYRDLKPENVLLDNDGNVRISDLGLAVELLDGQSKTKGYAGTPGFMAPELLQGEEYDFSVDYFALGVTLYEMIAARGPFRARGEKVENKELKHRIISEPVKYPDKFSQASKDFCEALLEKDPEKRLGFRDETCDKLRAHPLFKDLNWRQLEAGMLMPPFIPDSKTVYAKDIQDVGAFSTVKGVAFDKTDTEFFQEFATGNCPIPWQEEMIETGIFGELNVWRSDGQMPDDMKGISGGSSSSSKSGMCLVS

[3] = biological target: Ribosomal protein S6 kinase alpha-5 (Homo sapiens) (UniProt O75582); assay: Inhibition of recombinant human N-terminal GST-tagged full length MSK1 expressed in baculovirus infected Sf9 insect cells assessed as enzyme activity incubated for 15 mins by [gamma-33]ATP based scintillation counting method relative to control; parameters: scale not given: the % may be the effect or the level left
Ribosomal protein S6 kinase alpha-5 (Homo sapiens), sequence (O75582 whole entry, looked up): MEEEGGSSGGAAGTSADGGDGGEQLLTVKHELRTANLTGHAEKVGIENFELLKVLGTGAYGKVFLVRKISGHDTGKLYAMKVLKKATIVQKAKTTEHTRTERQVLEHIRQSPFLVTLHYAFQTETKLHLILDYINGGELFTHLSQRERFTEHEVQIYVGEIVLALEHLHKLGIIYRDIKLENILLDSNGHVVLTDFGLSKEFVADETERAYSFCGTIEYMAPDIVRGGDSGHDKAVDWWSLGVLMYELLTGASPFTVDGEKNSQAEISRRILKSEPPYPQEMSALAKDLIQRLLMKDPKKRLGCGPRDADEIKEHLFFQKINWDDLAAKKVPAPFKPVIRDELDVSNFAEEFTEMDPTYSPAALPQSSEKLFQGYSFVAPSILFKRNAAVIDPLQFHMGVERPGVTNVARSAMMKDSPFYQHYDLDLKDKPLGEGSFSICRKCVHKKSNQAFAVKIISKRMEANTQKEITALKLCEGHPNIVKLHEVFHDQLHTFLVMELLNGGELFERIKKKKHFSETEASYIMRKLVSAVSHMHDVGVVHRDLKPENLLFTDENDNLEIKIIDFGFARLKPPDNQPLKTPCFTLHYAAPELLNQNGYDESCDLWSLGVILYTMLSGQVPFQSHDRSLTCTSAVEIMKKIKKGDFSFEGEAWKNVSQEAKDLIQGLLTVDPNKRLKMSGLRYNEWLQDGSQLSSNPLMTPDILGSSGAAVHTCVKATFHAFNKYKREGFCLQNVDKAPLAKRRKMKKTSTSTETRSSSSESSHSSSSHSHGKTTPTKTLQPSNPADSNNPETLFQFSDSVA

[4] = biological target: Tyrosine-protein kinase Blk (Homo sapiens) (UniProt P51451); assay: Inhibition of recombinant human N-terminal GST-tagged full length BLK expressed in baculovirus infected Sf9 insect cells assessed as enzyme activity incubated for 15 mins by [gamma-33]ATP based scintillation counting method relative to control; parameters: scale not given: the % may be the effect or the level left
Tyrosine-protein kinase Blk (Homo sapiens), sequence (P51451 2-505 limits assumed): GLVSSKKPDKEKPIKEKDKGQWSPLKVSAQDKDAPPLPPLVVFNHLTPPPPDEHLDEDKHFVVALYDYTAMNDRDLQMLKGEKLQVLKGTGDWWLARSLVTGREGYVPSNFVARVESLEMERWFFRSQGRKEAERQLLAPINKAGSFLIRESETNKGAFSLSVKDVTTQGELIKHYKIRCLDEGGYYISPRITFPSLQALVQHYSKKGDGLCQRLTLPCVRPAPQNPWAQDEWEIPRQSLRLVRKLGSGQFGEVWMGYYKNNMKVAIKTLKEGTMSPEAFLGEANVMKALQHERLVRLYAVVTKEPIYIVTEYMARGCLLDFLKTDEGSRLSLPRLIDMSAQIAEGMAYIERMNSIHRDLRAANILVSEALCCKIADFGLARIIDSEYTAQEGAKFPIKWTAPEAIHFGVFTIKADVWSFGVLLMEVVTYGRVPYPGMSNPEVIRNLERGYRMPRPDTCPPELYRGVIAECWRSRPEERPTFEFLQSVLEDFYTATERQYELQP

[5] = biological target: Glycogen synthase kinase-3 alpha (Homo sapiens) (UniProt P49840); assay: Inhibition of recombinant human N-terminal GST-tagged full length GSK3alpha expressed in baculovirus infected Sf9 insect cells assessed as enzyme activity incubated for 15 mins by [gamma-33]ATP based scintillation counting method relative to control; parameters: scale not given: the % may be the effect or the level left
Glycogen synthase kinase-3 alpha (Homo sapiens), sequence (P49840 2-483 limits assumed): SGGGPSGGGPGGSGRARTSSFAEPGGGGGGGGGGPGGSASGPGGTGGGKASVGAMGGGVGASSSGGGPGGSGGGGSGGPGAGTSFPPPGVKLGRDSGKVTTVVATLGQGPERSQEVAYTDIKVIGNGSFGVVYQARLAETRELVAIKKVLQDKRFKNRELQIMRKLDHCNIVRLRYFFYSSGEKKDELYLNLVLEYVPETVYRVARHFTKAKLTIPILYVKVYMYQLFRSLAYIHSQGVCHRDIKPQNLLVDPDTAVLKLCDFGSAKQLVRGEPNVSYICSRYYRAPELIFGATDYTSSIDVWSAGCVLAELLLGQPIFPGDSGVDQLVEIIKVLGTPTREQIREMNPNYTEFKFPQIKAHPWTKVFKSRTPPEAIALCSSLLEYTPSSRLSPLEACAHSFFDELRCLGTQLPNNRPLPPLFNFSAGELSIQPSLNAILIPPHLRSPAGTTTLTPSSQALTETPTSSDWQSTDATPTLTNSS

[6] = biological target: T2, 3-phosphoinositide-dependent protein kinase 1 (Homo sapiens) (UniProt O15530); assay: Inhibition of recombinant human N-terminal His-tagged full length PDK1 expressed in baculovirus infected Sf9 insect cells assessed as enzyme activity incubated for 15 mins by [gamma-33]ATP based scintillation counting method relative to control; parameters: scale not given: the % may be the effect or the level left
T2 sequence (whole entry): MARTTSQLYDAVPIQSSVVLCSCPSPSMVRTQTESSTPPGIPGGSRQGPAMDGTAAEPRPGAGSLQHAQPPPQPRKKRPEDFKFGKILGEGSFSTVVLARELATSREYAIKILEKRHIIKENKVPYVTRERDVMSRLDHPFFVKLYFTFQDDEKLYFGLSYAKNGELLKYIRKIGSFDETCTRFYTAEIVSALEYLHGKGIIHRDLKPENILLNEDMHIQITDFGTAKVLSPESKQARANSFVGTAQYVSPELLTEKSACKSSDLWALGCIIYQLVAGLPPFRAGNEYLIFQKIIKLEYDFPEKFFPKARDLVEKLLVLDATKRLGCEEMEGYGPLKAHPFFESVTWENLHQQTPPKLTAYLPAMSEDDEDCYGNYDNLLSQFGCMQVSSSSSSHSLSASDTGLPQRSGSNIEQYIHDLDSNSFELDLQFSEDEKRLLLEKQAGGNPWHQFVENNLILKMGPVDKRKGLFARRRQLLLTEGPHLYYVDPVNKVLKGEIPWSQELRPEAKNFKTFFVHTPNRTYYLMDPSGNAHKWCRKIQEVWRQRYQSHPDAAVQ

[7] = biological target: Cyclin-dependent kinase 2 (Homo sapiens, UniProt P24941); assay: Inhibition of CDK2 (unknown origin) incubated for 40 mins by ADP-glo assay
HT-29 = assay: Antiproliferative activity against human HT-29 cells assessed as reduction in cell growth incubated for 72 hrs by MTT assay; assay type: functional, cell-based; conditions: HT-29, 72 h
In short: (§1)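 MTT assay on MCF-7, A2780, HT29 and normal MRC5 fibroblast lines (ATCC) grown in DMEM with 10% FBS. Cells exposed to compounds for 72 h, then reduced MTT read at 570 nm.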

MRC5 = assay: Cytotoxicity against human MRC5 cells assessed as reduction in cell growth incubated for 72 hrs by MTT assay; assay type: cell-based; conditions: MRC5, 72 h; in short: as §1

Activity [1]	Activity [2]	Activity [3]	Activity [4]	Activity [5]	Activity [6]	IC50 [7]	IC50 (HT-29)	SMILES	IC50 (MRC5)
18%	2%	49%	-3%	-1%	34%			Cc1ccc(NC(=O)c2ccc(CN3CCN(C)CC3)cc2)cc1Nc1nccc(-c2cccnc2)n1	
12%	1%	29%	7%	-3%	28%	1270 nM	670 nM	CC(C)C/C=N/c1c(C#N)c2n(c1C(=O)Nc1ccc(Br)cc1)CCC2	25800 nM
-4%	-10%	-22%	-32%	-24%	-15%	580 nM	200 nM	CC/C=N/c1c(C#N)c2n(c1C(=O)Nc1ccccc1)CCC2	3170 nM
2%	-9%	-23%	26%	-12%	-11%	630 nM	600 nM	CCC1SCC(=O)N1c1c(C#N)c2n(c1C(=O)Nc1ccccc1)CCC2 (stereo not drawn)	630 nM
